According to ChEMBL document CHEMBL1154379, “Soluble polyphenols: synthesis and bioavailability of 3,4',5-tri(alpha-D-glucose-3-O-succinyl) resveratrol” (Bioorg Med Chem Lett, 2009):
Converted amounts (≈) assume the structure as drawn.

Experiments:
[1] = Solubility in water at room temperature; format: physicochemical
[2] = Chemical stability in 1N HCl solution assessed as compound remaining at 37degC; format: physicochemical; conditions: buffer
How it was run: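 The compound was incubated in 1 N HCl at 37 °C for 6 h and analysed by LC–MS. The amount remaining is expressed as % of the initial molar amount.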

Rattus norvegicus [3] = assay: AUC in intragastrically dosed rat assessed as resveratrol level at 0.09 mmol/kg after 10 mins; format: ADME, organism-based, Plasma; set-up: time < 0.166667 hr, dose 0.09 mmol/kg, route intragastric; conditions: in vivo, po
How it was run: (§1)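 Rats received intragastric doses, with the same animals given both resveratrol and the derivative to limit individual variability. Blood was sampled over time. Circulating resveratrol and its sulfate and glucuronide conjugates were identified by HPLC–UV at 320 nm and LC–MS against synthesized phase II metabolite standards, confirmed by enzymatic treatment. Cmax and AUC were taken from concentration–time curves.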

Rattus norvegicus [4] = assay: AUC in intragastrically dosed rat assessed as resveratrol sulfate level at 0.09 mmol/kg after 10 mins; format: ADME, organism-based, Plasma; set-up: dose 0.09 mmol/kg, time < 0.166667 hr, route intragastric; conditions: in vivo, po; how it was run: as §1
Rattus norvegicus [5] = assay: AUC in intragastrically dosed rat assessed as resveratrol glucuronide level at 0.09 mmol/kg after 10 mins; format: ADME, organism-based, Plasma; set-up: time < 0.166667 hr, dose 0.09 mmol/kg, route intragastric; conditions: in vivo, po; how it was run: as §1
Rattus norvegicus [6] = assay: AUC in intragastrically dosed rat assessed as resveratrol disulfate level at 0.09 mmol/kg after 10 mins; format: ADME, organism-based, Plasma; set-up: time < 0.166667 hr, dose 0.09 mmol/kg, route intragastric; conditions: in vivo, po; how it was run: as §1
Rattus norvegicus [7] = assay: AUC in intragastrically dosed rat assessed as total metabolite level at 0.09 mmol/kg after 10 mins; format: ADME, organism-based, Plasma; set-up: dose 0.09 mmol/kg, time < 0.166667 hr, route intragastric; conditions: in vivo, po; how it was run: as §1
[8] = Solubility in pH 9 buffer; format: physicochemical
[9] = Cmax in intragastrically dosed rat at 0.09 mmol/kg after 10 mins; format: ADME, organism-based; set-up: dose 0.09 mmol/kg, route intragastric; conditions: in vivo, po
How it was run: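 Rats dosed intragastrically, with the same animals receiving both resveratrol and the glucosylsuccinyl derivative. Blood was sampled over time. Circulating species were identified by HPLC-UV at 320 nm and LC–MS against synthesized phase II metabolite standards (sulfates, glucuronides), with confirmation by enzymatic treatment. Cmax was read from concentration–time curves.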

solubility [1] [mg/mL] | Stability [2] [%] | AUC (Rattus norvegicus [3]) [µM·h] | AUC (Rattus norvegicus [4]) [µM·h] | AUC (Rattus norvegicus [5]) [µM·h] | AUC (Rattus norvegicus [6]) [µM·h] | AUC (Rattus norvegicus [7]) [µM·h] | solubility [8] [mg/mL] | Cmax [9] [nM] | Compound
90 (≈ 88.7 mM) | 80 | 0.2 | 3.5 | 21.2 | 27 | 51.8 |  |  | O=C(CCC(=O)O[C@@H]1[C@@H](O)[C@@H](O)O[C@H](CO)[C@H]1O)Oc1ccc(/C=C/c2cc(OC(=O)CCC(=O)O[C@@H]3[C@@H](O)[C@@H](O)O[C@H](CO)[C@H]3O)cc(OC(=O)CCC(=O)O[C@@H]3[C@@H](O)[C@@H](O)O[C@H](CO)[C@H]3O)c2)cc1
 |  |  |  |  |  |  | 2.3 (≈ 3.77 mM) |  | C[C@@H]1O[C@@H](OC[C@H]2O[C@@H](Oc3c(-c4ccc(O)c(O)c4)oc4cc(O)cc(O)c4c3=O)[C@H](O)[C@@H](O)[C@@H]2O)[C@H](O)[C@H](O)[C@H]1O [RUTIN]
 |  | 1.1 | 2.4 | 35.5 | 14.4 | 53.4 |  | 1200 | Oc1ccc(/C=C/c2cc(O)cc(O)c2)cc1 [RESVERATROL]
